Data taken from the EternaBench riboswitch data.

Tested on: MS2 coat protein
Assay: apparent Kd, MS2 coat protein; higher = weaker binding; RNA-MaP array; FMN 200 µM where present
How it was run: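 The apparent Kd comes from binding curves fitted cluster by cluster, filtered, and summarised as a median. Those curves followed SNAP-549-labelled MS2 coat protein from 0.7 or 1.5 nM, doubling to 3 µM, on Illumina sequencing-chip clusters where stalled E. coli RNA polymerase had transcribed the designs, without and then with constant ligand. The buffer was 100 mM Tris-HCl pH 7.5, 80 mM KCl, 4 mM MgCl2, BSA, DTT, yeast tRNA and Tween-20, and green signal was normalised to red-channel RNA signal and control-cluster median Fmax.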

[1] = designed as: ON switch for flavin mononucleotide, no ligand
[2] = ligand present: flavin mononucleotide, designed as: ON switch for flavin mononucleotide
[3] = designed as: OFF switch for flavin mononucleotide, no ligand
[4] = ligand present: flavin mononucleotide, designed as: OFF switch for flavin mononucleotide

GUGGACGUCGUAGGAUAUGUAGGAUAUUCCUACAUGAGGAUCACCCAUGUUUACAUGGAAGAAGGACAGAAGGACGAUGUCCAG
apparent Kd [1]: 992 nM | apparent Kd [2]: 16.2 nM

GUGGAGUACGUAGGAUAUGUAGGAUAUUCCUACAUGAGGAUCACCCAUGUUGACAUGGAGGAAGGACAGAAGGACGUGCUCCAG
apparent Kd [1]: 265 nM | apparent Kd [2]: 256 nM

GUGGCACAUGAGGAUCACCCAUGUCAGGAUAUCGCGUGGUUUUUUUCGGCCGCGCGCGCGAGAAGGGACGUCUU
apparent Kd [3]: 31.1 nM | apparent Kd [4]: 29.1 nM

GUGGCAUGAGGAUAUCGAGGUUAGUACAUGAGGAUCACCCAUGUUAUCCAGGUGUCGGUUCGAGAAGGCAUGGCAC
apparent Kd [3]: 326 nM | apparent Kd [4]: 302 nM

GUGGCUAGUGCAGGAUAUCGGCGCGUGUAGUGUCGAGAAGGGCACAUGAGGAUCACCCAUGUGAUCAAUCACUGCUAAGGCCGC
apparent Kd [3]: 5.12 nM | apparent Kd [4]: 5.38 nM

GUGGUACAUGAGGAUCACCCAUGUUAGGAUAUCGCGUGAGGUAAAACUUACACACACACGAGAAGGGACGUCUU
apparent Kd [3]: 45.9 nM | apparent Kd [4]: 41 nM

GUGGUACAUGAGGAUCACCCAUGUUAGGAUAUCGCGUGAGGUUUUACUUCCGCACGCGCGAGAAGGGACGUCUU
apparent Kd [3]: 36.2 nM | apparent Kd [4]: 29.5 nM

GUGGUCAGACAUGAGGAUCACCCAUGUGGAAUAAAUAACGGACAGGAUAUAGAAUAUAGGAUAUACUAGAAGGGUUGAUUGGUG
apparent Kd [1]: 55.7 nM | apparent Kd [2]: 57.3 nM

GUGGUCAGACAUGAGGAUCACCCAUGUGGAAUAAAUAAGGAUUAGGAUAUGGAAUAUAGGAUAUACCAGAAGGAAUGGUUGGUG
apparent Kd [1]: 97.8 nM | apparent Kd [2]: 103 nM

GUGUACAGAGGAUAUACAGGAGCAUGGAAACAUGCAACUUCACAUGAGGAUCACCCAUGUAGAAGGCUGUACAC
apparent Kd [3]: 16 nM | apparent Kd [4]: 47.9 nM

GUGUACAGAGGAUAUACAUGAGCAUGGAAACAUGCAUCCUCACAUGAGGAUCACCCAUGUAGAAGGCUGUACAC
apparent Kd [3]: 26.6 nM | apparent Kd [4]: 31.6 nM

GUGUACCGAGGAUAUGCUGGAAUCUAGCGAAGCUAGGUUCCACAUGAGGAUCACCCAUGUAGAAGGUGGUACAC
apparent Kd [3]: 79.9 nM | apparent Kd [4]: 25.7 nM

GUGUAGACAGGAUAUGCUUUGAGCAUAUGAGAGUAUGCUCGACAUGAGGAUCACCCAUGUAGAAGGGUCUACAC
apparent Kd [3]: 12.1 nM | apparent Kd [4]: 12.9 nM

GUGUAGAUAGGAUAUGCGUGAGUCUAGCGAAGCUAGAUUCUACAUGAGGAUCACCCAUGUAGAAGGGUCUACAC
apparent Kd [3]: 17.2 nM | apparent Kd [4]: 18.5 nM

GUGUAGAUAGGAUAUGCUGGAAUCUAGCGAAGCUAGGUUCCACAUGAGGAUCACCCAUGUAGAAGGGUCUACAC
apparent Kd [3]: 200 nM | apparent Kd [4]: 54 nM

GUGUAGUCAGGAUAUACAGAGGAAGAUAAUACAAUAUAAGUACAUGAGGAUCACCCAUGUAGAAGGGACAGUGU
apparent Kd [3]: 30.8 nM | apparent Kd [4]: 32.4 nM

GUGUAGUCAGGAUAUACAUAGGAAGAGAAGAGAAGAUAAGCACAUGAGGAUCACCCAUGUAGAAGGGACAGUGU
apparent Kd [3]: 65.1 nM | apparent Kd [4]: 70.7 nM

GUUAAACAUGAGGAUCACCCAUGUCAAUGUAGUCGAGGAUAUGGGCAGCUAUGAGGCGUACUAGAAGGCGAAGAGU
apparent Kd [1]: 361 nM | apparent Kd [2]: 178 nM

GUUAUUGACAAGAAGGCAAACAUGAGGAUCACCCAUGUUCUACAUGUAUAUUGAGGAUAUUGCCAAUACAUGAGGAUCACCCAG
apparent Kd [3]: 45 nM | apparent Kd [4]: 53.3 nM

GUUCAACAUGAGGAUCACCCAUGUAGAAGGCGCUCCGACAUUUUGUAGAACGAGGUGGGUGCGGGCGAGGAUAUACGUGGCGCU
apparent Kd [3]: 48.4 nM | apparent Kd [4]: 89.6 nM

GUUGACAGCACAGGAUAUGCGCAGUCUAUAUCACAUGAGGAUCACCCAUGUCGGCAACAGACCGAGCAGAAGGGUGCGAGUGUG
apparent Kd [1]: 235 nM | apparent Kd [2]: 39.7 nM

GUUGCAAAUGAGAAGGCGAUCAUGAAACAUGAUCGAGGAUAUCAUGUUUACAUGAGGAUCACCCAUGUAUGGGUAUAUUGCAGC
apparent Kd [1]: 402 nM | apparent Kd [2]: 22.2 nM

GUUGCACAAGUUAACAUGAGGAUCACCCAUGUCAAAAGACAUGAGGAUAUGGAGCUGAAGAUUAUCCAGAAGGCAUAAUGCUAA
apparent Kd [1]: 460 nM | apparent Kd [2]: 158 nM

GUUUACCGAGGAUAUACAUGAGGAUCACCCAUGUUCCUAACAAACGUCGGUUCAGCGUGUAGAAGGCGGACCUA
apparent Kd [3]: 17.9 nM | apparent Kd [4]: 28.4 nM

GUUUACGUAGAAGGAUAUACAUUUGACAUCCUGAUGCACGCAAUACUCACAUGAGGAUCACCCAUGUAGAAGGUCUGCGAAAGA
apparent Kd [3]: 15.5 nM | apparent Kd [4]: 24.8 nM

GUUUCACAUGAGGAUCACCCAUGUGAGGAUAUAGAUUUUUUAGUAAUAAUUGUUGGAUUUAGAAGGCGCGUGAU
apparent Kd [3]: 22 nM | apparent Kd [4]: 21.5 nM

GUUUCACAUGAGGAUCACCCAUGUGAGGAUAUGGAUUUGUUAACCGUAGUUAAUAGAUCCAGAAGGCGCGUGAU
apparent Kd [3]: 62.4 nM | apparent Kd [4]: 68.2 nM

GUUUCGGGAGGAUAUGCGUGGAUUAUUCUCGUAUGUUGUUUACAUGAGGAUCACCCAUGUAGAAGGUCUGGAGC
apparent Kd [3]: 193 nM | apparent Kd [4]: 300 nM

GUUUCUAUAUGUUUUAUUUAACAGUCAGAAGGUGAUAAUACGACAUGAGGAUCACCCAUGUAAUUCAAGGAUAUGAUAUUAAUC
apparent Kd [1]: 62.7 nM | apparent Kd [2]: 27.7 nM

GUUUGUUAUUAGAAGGUGCCAGCGAGAGCUGCACAUGAGGAUCACCCAUGUUGUCGGUGACGACGCAAGGAUAUGGUGGUGGAU
apparent Kd [1]: 715 nM | apparent Kd [2]: 169 nM

GUUUUCGCAGGAUAUUAGAGUUUUUACAUGAGGAUCACCCAUGUUAAUUGGGUUAAUGUCUAAGAAGGGCGAUGUA
apparent Kd [3]: 67.6 nM | apparent Kd [4]: 101 nM

GUUUUUUUUAGUUCAUACUAUAAGAUAGAAGGUGAAAUAUAGACAUGAGGAUCACCCAUGUAAUUCAAGGAUAUGUAGUUACUC
apparent Kd [1]: 44.1 nM | apparent Kd [2]: 24.8 nM

UAAAAGCGAGGAUAUACAUGAGGAUCACCCAUGUGAGGCGAAACGCCUCGGGCCAUCAGUAGAAGGUGCAAAAC
apparent Kd [3]: 109 nM | apparent Kd [4]: 84.8 nM

UAAAAGGCAGGAUAUGCAGGUGACCCGACUCGCCGGGCUAAACAUGAGGAUCACCCAUGUAGAAGGGCCAAAAG
apparent Kd [3]: 15.7 nM | apparent Kd [4]: 43.6 nM

UAAAAGUCAGGAUAUGCGAGAGAUUGAAGUGUGGCAAGGUAGCAGAAGGGACAUGAGGAUCACCCAUGUGUGGC
apparent Kd [3]: 52.4 nM | apparent Kd [4]: 115 nM

UAAACACCCUCAUGUACCUGAGGACAUGAGGAUCACCCAUGUAAGGAUAUAGCCAUUAAAUCUAACUAGAAGGUAUAGGAAAUC
apparent Kd [3]: 865 nM | apparent Kd [4]: 529 nM

UAAACACCCUCAUGUGCCUGAGGACAUGAGGAUCACCCAUGUAAGGAUAUAGCCAUUAAAUCUAACUAGAAGGUAUAGGAAAUC
apparent Kd [3]: 597 nM | apparent Kd [4]: 476 nM

UAAAGUUAAGGAGGAUAUUACAUGAGGAUCACCCAUGUAAUGGGCUCGGUGUAAGAAGGCCUUGAGUCGAAGUUUCGGAUAAGG
apparent Kd [3]: 9.05 nM | apparent Kd [4]: 18.6 nM

UAAAUGUGAGGAUAUCAGGUGUGCUAGCGAACUGGUACAUCUGAGAAGGCACAUGAGGAUCACCCAUGUUCCUU
apparent Kd [3]: 17 nM | apparent Kd [4]: 61.5 nM

UAAAUUAACAAGAAGGCUAACAUGAGGAUCACCCAUGUUGUACAUGGAUAUAGAGGAUAUUGAUAAUAAUUUUUUAUCAUAAUU
apparent Kd [3]: 17.6 nM | apparent Kd [4]: 16.5 nM

UAAGAUUAUGUAGGAUAUGGUUAUCUAUGUCUAGUUACUAGACAUAGAUAACCAGAAGGACAUGAGGAUCACCCAUGUUGAACG
apparent Kd [3]: 7.73 nM | apparent Kd [4]: 16.9 nM

UAAGUAAGUGCAGGAUAUUUAAGAAGAACAUGAGGAUCACCCAUGUGAGGAUCACCCAUGUAAAAGGAGAAGGGCAGAGUAUGA
apparent Kd [3]: 960 nM | apparent Kd [4]: 1220 nM

UAAUAAUAAUAAUAGCAGAAUUACAUGAGGAUCACCCAUGUAUAGGAUAUCGUCAGGAAUACUGACGAGAAGGAUACAAACUGC
apparent Kd [3]: 17.6 nM | apparent Kd [4]: 21.9 nM

UAAUUAAGUGUGAGGAUAUGCUGGUCCUUGGAUCAGCAGAAGGCACAUGAGGAUCACCCAUGUAAUAUAUUUAU
apparent Kd [3]: 97.4 nM | apparent Kd [4]: 493 nM

UACAGACAUGAGGAUCACCCAUGUGAGGAUAUCGGUACCGAUGGCAUAAUCUGCUCGGCGAGAAGGCACAGUGU
apparent Kd [3]: 28 nM | apparent Kd [4]: 48.4 nM

UACAUCGGAGGAUAUACAUGAGGAUCACCCAUGUGAGUGUAAGGGAGCGUAAGCGGGUGUAGAAGGCCGUCUUU
apparent Kd [3]: 58.3 nM | apparent Kd [4]: 49.5 nM

UACAUGAGGAUCACCCAUGUUUUGUCGUGUAUGGUAUUUAUCUAGGAUAUCAUUCUAUUUAGUUAUGAGAAGGAGAAUAUUAAU
apparent Kd [3]: 28.1 nM | apparent Kd [4]: 27.4 nM

UACAUGAGGAUCACCCAUGUUUUGUCGUGUAUGGUAUUUAUCUAGGAUAUCGUGUUAUUUAACCACGAGAAGGAGAGUAUCAAU
apparent Kd [3]: 27.5 nM | apparent Kd [4]: 26.7 nM

UACCACCGCACGGACACGCCGAGUCAGGAUAUACAUGAGGAUCACCCAUGUGAAGGCCGGCUCGUGUAGAAGGGACAGGCGUUG
apparent Kd [3]: 5.43 nM | apparent Kd [4]: 6.72 nM

UACCGCUCUGAAGGAUAUCCACUGGGAUGCUGGAUGUAUGAGCGUACAUGAGGAUCACCCAUGUAGGAGAAGGUCAGGCAUUCC
apparent Kd [3]: 5.8 nM | apparent Kd [4]: 7.84 nM

UACCUCACUUCUUUGACUCACAUGAGGAUCACCCAUGUAAUAUAGGAUAUGCAUUUUAUUUCUUUGCAGAAGGAUAUUAGUUUU
apparent Kd [3]: 42.8 nM | apparent Kd [4]: 79.2 nM

UACUCAUGUGAGAAGGGACGUAUCUCCAUGAGGGCAGGGCUAUUAGGGAAGUCAGGAUAUCACAUGAGGAUCACCCAUGUGACG
apparent Kd [3]: 6.91 nM | apparent Kd [4]: 7.33 nM

UAGAAGUCAGGAUAUGCAUGGCGGGACUUGCGUCGUGGCGUGCAGAAGGGACAUGAGGAUCACCCAUGUAAAGG
apparent Kd [3]: 159 nM | apparent Kd [4]: 265 nM

UAGAAGUCAGGAUAUGCAUGGCGGGACUUGCGUCGUGGCGUGCAGAAGGGACAUGAGGAUCACCCAUGUGGAGA
apparent Kd [3]: 117 nM | apparent Kd [4]: 369 nM

UAGCGCUGUCGAGAGGAUAUGCGGUGAUGGACAUGAGGAUCACCCAUGUUAGCGAUAGCAUUACGGUAGAAGGCUCUACAGCUGU
apparent Kd [1]: 245 nM | apparent Kd [2]: 36 nM

UAGCUCUCGGCAGGAUAUCCUGCAUAAUGUCGAGUCCGCGCCCGGACAUGAGGAUCACCCAUGUAGGAGAAGGGCCCACGGGCU
apparent Kd [3]: 24.2 nM | apparent Kd [4]: 45.5 nM
